Consider 30 molecules from PubChem BioAssay.

Active and inactive are the calls of the source.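 The calls were made as follows, unless noted: active = mean duplicate activation above the buffer control mean plus 5 SD of those controls; inactive = the rest.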

The nature of experiment [1]: nonspecific flux increase, KCNQ1-free cells – parental CHO cells, counter-screen for KCNQ1 potentiator project (AID 493006;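 active = duplicate-averaged activation above buffer control mean plus 5 SD of those controls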). The conditions noted are these: parental CHO-K1 cells, FluxOR thallium flux, at 10 µM; active compounds read high. In a few lines: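 Material: parental CHO-K1 cells, FluxOR dye-loaded; Also added: Potassium/thallium depolarization pulse; Schedule: overnight 37 °C plating, 90 min dye, 20 min dark compound; Signal: kinetic FluxOR fluorescence, 10 s baseline, 110 s after stimulus.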
A general note: The purpose of a counterscreen is to sort out artefacts and off-target activity.

The target of experiment [2] is Potassium voltage-gated channel subfamily KQT member 1 (Homo sapiens) (UniProt P51787). Description: enhancement of KCNQ1 channel thallium flux – FluxOR thallium flux, CHO cells, duplicates, confirmation (AID 493007;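 active = potentiation averaged over duplicate wells exceeding buffer-only control mean by more than 3 SD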;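 as to outcome: cells depolarized by a potassium plus thallium sulfate stimulus after compound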). The note with it: KCNQ1 cell line, FluxOR thallium flux fluorescence, at 10 µM; active compounds read high, % of reference activator effect, buffer zero. In a few lines: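 System: KCNQ1-expressing CHO cell line; technique: kinetic thallium influx fluorescence with FluxOR dye, 10 s baseline, 110 s post-stimulus; timing: dye 90 min then compound 20 min, both at room temperature; controls: buffer-only wells as 0% and R-L3 activator as 100%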

Experiment [3] deals with Potassium voltage-gated channel subfamily KQT member 2 (Rattus norvegicus) (UniProt O88943). The experiment can be described thus: KCNQ2 thallium flux enhancement – KCNQ2-CHO-K1 cells, selectivity assay for KCNQ1 potentiator project (AID 493009;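 active = mean duplicate potentiation above the buffer control mean plus 5 SD of buffer wells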;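 also: assay conditions were tuned for KCNQ1 rather than KCNQ2 modulators; signal is max minus min fluorescence divided by baseline after thallium stimulus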). The note with it: FluxOR thallium flux fluorescence, at 10 µM; active compounds read high, scaled: buffer 0, activator control 100.
The target in experiment [4] is Potassium voltage-gated channel subfamily KQT member 1 (Homo sapiens) (UniProt P51787). The experiment can be described thus: KCNQ1 activators by electrophysiology – IonWorks patch clamp, KCNQ1-CHO cells, orthogonal assay for KCNQ1 potentiator project, confirmation (AID 493184;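 active = current rise at least 3 SD above the untreated control mean in each of two repeat wells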;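 as to current potentiation: percent change of the same well's current before compound addition so 0% = no change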). The note with it: automated patch clamp current, at 10 µM; active compounds read high. In a few lines:
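Test system: KCNQ1-expressing CHO cells. Medium: pH 7.4 external bath. Probe or stimulus: voltage step from -90 mV holding to +40 mV, 2,000 ms. Compound: 10 µM final, single point. Detection: automated perforated-patch electrophysiology. Read-out: percent current increase versus pre-compound level. Repeats: two replicates.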

For experiment [5], the target named is Potassium voltage-gated channel subfamily E member 1 (Homo sapiens) + Potassium voltage-gated channel subfamily KQT member 1 (Homo sapiens) (UniProt P15382+P51787). The experiment can be described thus: KCNQ1-E1 channel activation – thallium flux, CHO-K1 KCNQ1/E1 cells, selectivity assay for KCNQ1 potentiator project, confirmation (AID 493186). The note with it: FluxOR thallium flux, at 10 µM; active compounds read high. Summed up: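 Material: CHO-K1 cells with KCNQ1/E1 / Timing: dye 90 min, compound 20 min, room temperature / Technique: kinetic thallium-sensitive FluxOR dye fluorescence / Read-out: percent activation scaled between buffer and R-L3 ratio signals / Replicates: tested in duplicate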
Chain of Potassium voltage-gated channel subfamily E member 1 (Homo sapiens) + Potassium voltage-gated channel subfamily KQT member 1 (Homo sapiens) (P51787 whole entry, looked up): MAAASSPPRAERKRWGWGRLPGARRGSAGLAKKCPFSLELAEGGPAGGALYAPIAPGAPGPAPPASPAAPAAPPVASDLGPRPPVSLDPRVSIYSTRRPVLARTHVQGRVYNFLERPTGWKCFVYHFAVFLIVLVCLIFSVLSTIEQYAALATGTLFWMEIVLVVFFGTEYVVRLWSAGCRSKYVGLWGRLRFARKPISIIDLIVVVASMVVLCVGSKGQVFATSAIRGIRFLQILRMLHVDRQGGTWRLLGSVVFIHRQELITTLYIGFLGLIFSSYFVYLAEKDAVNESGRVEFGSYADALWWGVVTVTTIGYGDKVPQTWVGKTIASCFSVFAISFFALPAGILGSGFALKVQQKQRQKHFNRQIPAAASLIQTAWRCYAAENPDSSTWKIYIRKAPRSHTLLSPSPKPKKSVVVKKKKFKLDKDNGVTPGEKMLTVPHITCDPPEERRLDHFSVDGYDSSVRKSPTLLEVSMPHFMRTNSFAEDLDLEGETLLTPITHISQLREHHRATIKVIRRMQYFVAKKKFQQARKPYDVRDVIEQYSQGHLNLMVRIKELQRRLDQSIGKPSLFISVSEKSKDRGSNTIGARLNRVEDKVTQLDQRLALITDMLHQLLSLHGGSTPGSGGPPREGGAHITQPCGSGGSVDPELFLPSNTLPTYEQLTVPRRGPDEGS

Chain of Potassium voltage-gated channel subfamily KQT member 2 (Rattus norvegicus) (O88943 whole entry, looked up): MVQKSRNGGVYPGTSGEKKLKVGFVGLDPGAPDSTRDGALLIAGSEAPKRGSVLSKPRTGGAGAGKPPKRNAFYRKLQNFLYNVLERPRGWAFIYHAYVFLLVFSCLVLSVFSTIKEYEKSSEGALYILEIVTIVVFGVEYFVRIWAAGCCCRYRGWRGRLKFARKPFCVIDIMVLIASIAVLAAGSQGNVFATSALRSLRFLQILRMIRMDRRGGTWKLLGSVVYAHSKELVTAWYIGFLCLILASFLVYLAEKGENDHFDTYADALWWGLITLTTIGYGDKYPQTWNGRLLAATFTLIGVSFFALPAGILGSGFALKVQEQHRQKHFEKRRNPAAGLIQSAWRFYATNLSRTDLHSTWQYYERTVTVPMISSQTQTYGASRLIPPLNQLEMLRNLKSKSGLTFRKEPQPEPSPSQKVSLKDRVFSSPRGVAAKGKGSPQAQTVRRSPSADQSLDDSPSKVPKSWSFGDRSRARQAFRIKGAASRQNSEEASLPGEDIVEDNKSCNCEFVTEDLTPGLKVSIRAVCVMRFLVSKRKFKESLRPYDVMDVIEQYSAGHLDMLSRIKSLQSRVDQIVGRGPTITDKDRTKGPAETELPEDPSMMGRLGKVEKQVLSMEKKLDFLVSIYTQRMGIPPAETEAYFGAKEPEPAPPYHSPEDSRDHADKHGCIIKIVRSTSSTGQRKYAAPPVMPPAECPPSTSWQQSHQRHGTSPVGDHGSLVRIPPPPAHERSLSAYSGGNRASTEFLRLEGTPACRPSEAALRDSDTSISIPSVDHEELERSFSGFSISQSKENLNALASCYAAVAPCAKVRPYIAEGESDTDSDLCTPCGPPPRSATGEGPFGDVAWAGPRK
Chain of Potassium voltage-gated channel subfamily KQT member 1 (Homo sapiens) (P51787 whole entry, looked up): as the sequence (P51787 whole entry, looked up) above

`O=C(O)c1cc2cc(F)ccc2[nH]1`: the result in experiment [1], in experiment [2], in experiment [3], in experiment [4] and in experiment [5] was inactive.
Take `Cc1ccc(C)c(/C=N/n2cc(-c3ccccc3)[nH]c2=S)c1`: the outcome in experiment [1], in experiment [3], in experiment [4] and in experiment [5] was inactive. Also, in experiment [2], the potentiation is 24.5% (active).
Regarding `OCCN(CCO)c1ccc(C(c2ccccc2Cl)c2ccc(N(CCO)CCO)cc2Cl)c(Cl)c1`, the outcome in experiment [1], in experiment [3], in experiment [4] and in experiment [5] was inactive. Also, in experiment [2], the potentiation was 34.5% (active).
Turning to `CC(C)CC(=O)Nc1nnc(SCC(=O)NCc2ccco2)s1`, the result in experiment [1], in experiment [2], in experiment [3], in experiment [4] and in experiment [5] was inactive.
On to `Cn1c(SCC(=O)NC2CC2)nnc1-c1cccs1`, for which the result in experiment [1], in experiment [2], in experiment [3], in experiment [4] and in experiment [5] was inactive.
For the molecule `Oc1c(Cl)cc(Cl)cc1/C=N/NC(=S)NC1CC2C=CC1C2` (stereo not given), the result in experiment [1], in experiment [2], in experiment [3], in experiment [4] and in experiment [5] was inactive.
Turning to `CCOC(=O)C1CCCN(C(=O)Cn2sc3nc(C)cc(C)c3c2=O)C1` (stereo not given), the result in experiment [1], in experiment [2], in experiment [3], in experiment [4] and in experiment [5] was inactive.
As for `O=C(O)c1ccc([N+](=O)[O-])c(CS(=O)(=O)c2ccccc2)c1`, the outcome in experiment [1], in experiment [2], in experiment [3], in experiment [4] and in experiment [5] was inactive.
Take `COCCn1c(C)cc(C(=O)COC(=O)c2ccc([N+](=O)[O-])o2)c1C`: the outcome in experiment [1], in experiment [3], in experiment [4] and in experiment [5] was inactive. The potentiation in experiment [2] was 22.5% (active).
Regarding `O=c1oc2ccccc2c(Cl)c1CN1CCCCC1`, the result in experiment [1], in experiment [2], in experiment [3], in experiment [4] and in experiment [5] was inactive.
Take `COc1ccccc1N1CCN(C(=O)C2CCN(C(=O)c3cccc(Cl)c3)CC2)CC1`: the result in experiment [1], in experiment [2], in experiment [3], in experiment [4] and in experiment [5] was inactive.
As to `C/C(=N\NC(=S)NCCc1ccccc1)c1cccs1`, the result in experiment [1], in experiment [2], in experiment [3], in experiment [4] and in experiment [5] was inactive.
`COc1ccc(C(=O)NC(=S)NNC(=O)c2ccc(C)cc2)cc1`: the outcome in experiment [1] and in experiment [4] was inactive. Moreover, the potentiation in experiment [2] is 142% (active); in experiment [3] it was 250% (active). For the same molecule, the activation in experiment [5] is 62.3% (active).
For the molecule `O=C(CNS(=O)(=O)c1ccc([N+](=O)[O-])cc1)N/N=C\c1ccc(O)cc1`, the outcome in experiment [1], in experiment [4] and in experiment [5] was inactive. The potentiation is 24% (active) in experiment [2] and 154% (active) in experiment [3].
Take `CCN(CC)S(=O)(=O)c1ccc(NC(=O)c2cccnc2Cl)c(NC(=O)c2cccnc2Cl)c1`: the outcome in experiment [1], in experiment [4] and in experiment [5] was inactive. Moreover, the potentiation in experiment [2] was 43% (active); in experiment [3], 242% (active).
With `Oc1ccc(Br)cc1C=Nc1ccc(Cl)cc1`, the outcome in experiment [1], in experiment [2], in experiment [3], in experiment [4] and in experiment [5] was inactive.
Consider `O=C(NC(=S)Nc1cccc(Cl)c1)c1cncc(Br)c1`, for which the outcome in experiment [1], in experiment [2], in experiment [3], in experiment [4] and in experiment [5] was inactive.
Take `CCOC(=O)COc1cc(-n2c(=S)[nH]c3cc(OC)c(OC)cc3c2=O)c(Cl)cc1Cl`: the outcome in experiment [1], in experiment [3], in experiment [4] and in experiment [5] was inactive. In experiment [2], the potentiation was 31.5% (active).
`Cc1ccc(C(=O)CC(=O)c2ccc(C)cc2O)cc1`: the outcome in experiment [1], in experiment [2], in experiment [3], in experiment [4] and in experiment [5] was inactive.
In the case of `Cc1cc(/C=N/n2cnnc2)c(C)n1-c1ccc(Cl)cc1Cl`, the result in experiment [1], in experiment [2], in experiment [3] and in experiment [5] was inactive. Also, the current potentiation in experiment [4] is 28.9% (active).
Take `O=C(NCc1ccccn1)C1CCN(Cc2cccc(OCc3ccccc3)c2)CC1`: the outcome in experiment [1], in experiment [2], in experiment [3], in experiment [4] and in experiment [5] was inactive.
Turning to `CNC(=O)CSc1nc2c(c(=O)n(C)c(=O)n2C)n1Cc1ccc(C)cc1`, the result in experiment [1], in experiment [2], in experiment [3], in experiment [4] and in experiment [5] was inactive.
Regarding `Cc1[nH][nH]c(=O)c1C(c1ccc(-c2ccc(Cl)c(Cl)c2)o1)c1c(C)[nH][nH]c1=O`, the result in experiment [1], in experiment [3], in experiment [4] and in experiment [5] was inactive. The potentiation in experiment [2] was 30% (active).
In the case of `S=c1[nH]nc(-c2ccc(Br)o2)n1Cc1ccccc1`, the result in experiment [1], in experiment [2], in experiment [3], in experiment [4] and in experiment [5] was inactive.
For `Cc1ccc(S(=O)(=O)N2CCN(C(=O)c3ccc(Br)o3)CC2)c(C)c1`, the outcome in experiment [1], in experiment [2], in experiment [3], in experiment [4] and in experiment [5] was inactive.
Take `CCN(CC)C(=S)SCC(=O)Nc1nc(=O)c2ccccc2s1`: the outcome in experiment [1], in experiment [2], in experiment [3], in experiment [4] and in experiment [5] was inactive.
Turning to `CC(Sc1cccc[n+]1[O-])c1ccccc1` (stereo not given), the result in experiment [1], in experiment [2], in experiment [3], in experiment [4] and in experiment [5] was inactive.
For `COc1ccc(C(=O)/C=C/C(=O)N(CC(=O)NC2CCCCC2)Cc2ccccc2)c(O)c1`, the result in experiment [1], in experiment [3], in experiment [4] and in experiment [5] was inactive. The potentiation in experiment [2] is 25% (active).
Regarding `COc1cccc(NC(=S)NC(=O)c2c(Cl)c(C)nn2C)c1`, the result in experiment [1], in experiment [2], in experiment [3], in experiment [4] and in experiment [5] was inactive.
Turning to `CCOC(=O)CNC(=O)N1CCc2ccc(NC(=O)c3ccccc3Cl)cc2C1`, the outcome in experiment [1], in experiment [2], in experiment [3], in experiment [4] and in experiment [5] was inactive.
